Screening data as filed in PubChem.
hERG rescue – hERG rescue from dofetilide block, primary screen, cell-based, CHO-hERG, FluxOR thallium flux, dofetilide IC70 | Voltage-gated inwardly rectifying potassium channel KCNH2 (Homo sapiens), Q12809 | dofetilide IC70 present | activation (rescue from dofetilide block), less the hit threshold, % at 10 µM | 310,000 tested, 0.51% active;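 active means activation above the mean of controls blocked by dofetilide plus 5 SD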;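 further: thallium influx through hERG after potassium depolarization seen as dye fluorescence rise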
KCNK3 block – human KCNK3 channel inhibitors, primary screen, CHO cells, FluxOR thallium flux, B-score. Potassium channel subfamily K member 3 (Homo sapiens), O14649. FluxOR fluorescence; active compounds read low. B-score at 10 µM. 340,000 tested, 0.84% active. AID 602410, 2012;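 active means B-score under library mean minus 4 SD, starting fluorescence ratio at most library mean plus 5 SD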;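 further: more negative B-score means stronger inhibition of thallium flux through KCNK3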
KCNK9 inh – KCNK9 potassium channel inhibitors, primary screen, HEK293 cells, thallium flux | Potassium channel subfamily K member 9 (Homo sapiens), Q9NPC2 | FluxOR thallium flux fluorescence; active compounds read low | B-score at 10 µM | 310,000 tested, 1.2% active;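 active means ratio B-score over 3 SD below the library mean, with starting fluorescence within 5 SD of its mean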;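 further: negative B-score means less thallium flux so channel inhibition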
KCNQ1 inh – inhibitors of human KCNQ1 channel, primary screen, cell-based, thallium flux, high-throughput; 310,000 tested, 1.3% active; B-score at 10 µM; CHO-K1 KCNQ1, FluxOR thallium flux fluorescence; active compounds read high; AID 2642, 2010;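 active means compounds whose thallium flux B-score, printed positive for inhibition, exceeds three library SD while starting fluorescence stays within three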;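 further: channel opened by potassium depolarization with thallium stimulus after 20 min compound exposure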
KCNQ1 pot – potentiators or activators of KCNQ1 channel, primary screen, cell-based, thallium flux, high-throughput | AID 2648, 2010 | CHO-K1 KCNQ1, thallium flux FluxOR fluorescence; active compounds read high | Potassium voltage-gated channel subfamily KQT member 1 (Homo sapiens), P51787 | 310,000 tested, 0.35% active | B-score at 10 µM;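 active means fluorescence ratio B-score, a plate-corrected score, at least three library SD, with initial intensity B-score within 5 SD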
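System: Stable KCNQ1 CHO-K1 line | Incubation: 90 min dye loading and 20 min compound exposure, both at room temperature | Measure: Ratio B score | Medium: Assay buffer for compound exposure, DMSO matched across wells | Compound dosing: Single-concentration screen | Probe or stimulus: K+/Tl+ depolarizing stimulus | Measured by: Kinetic FluxOR fluorescence, 10 s baseline plus 110 s post-stimulus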
Kir21 inh – inhibitors of mouse Kir2.1 inward-rectifier potassium channel; Inward rectifier potassium channel 2 (Mus musculus), P35561; HEK293-Kir2.1, FluxOR thallium flux fluorescence; active compounds read low; B-score at 10 µM; 310,000 tested, 0.85% active;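 active means fluorescence ratio B-score at or below minus 3 SD of library scores, with starting-brightness B-score within 2 SD, cut at about -4.2 in these data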;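 further: channel flux triggered by added potassium and thallium sulfate stimulus; B-score of peak minus minimum fluorescence over baseline after thallium stimulus; more negative B-score means stronger Kir2.1 block with less thallium influx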
KCNK3 inh conf – retest of human KCNK3 channel inhibitors, confirmation, CHO cells, FluxOR thallium flux, triplicate; FluxOR fluorescence; 0% buffer, 100% carvedilol maximal block; ratio percent of control, % at 10 µM; 2,400 tested, 99% active; shares compounds with KCNK3 block;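 active means ratio percent of control, averaged over triplicates, above buffer control mean plus 5 SD, cut at about 64% in these data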;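 further: ratio is the fluorescence rise from min to max over baseline after thallium stimulus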
KCNK3 noninduced – thallium flux inhibition in non-induced cells, primary screen, counter-screen for KCNK3 inhibitor project, cell-based, non-induced KCNK3 line, FluxOR thallium, triplicate | shares compounds with KCNK3 block | non-induced KCNK3 parental cells; active compounds read low | thallium flux ratio (lower = more inhibition) at 10 µM | 2,400 tested, 40% active | AID 651747, 2012;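 active means thallium flux ratio, averaged over three wells, more than 5 SD below the buffer control mean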;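 further: host cells are CHO cells without KCNK3 induction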
Numbers stand for hits. Compounds with a hit are over-represented: about 3.7% of the library has one in this group of screens.

Results for CN(c1ccccc1)S(=O)(=O)c1ccc(NC(=O)c2nc(S(C)(=O)=O)ncc2Cl)cc1 ?
hERG rescue: inactive; KCNK3 block: -9; KCNK9 inh: inactive; KCNQ1 inh: inactive; KCNQ1 pot: inactive; Kir21 inh: -4.5; KCNK3 inh conf: 106; KCNK3 noninduced: 0.15

Results for C(=N\N1CCN(C2c3ccccc3-c3ccccc32)CC1)/c1cccnc1 ?
hERG rescue: inactive; KCNK3 block: -10.1; KCNK9 inh: inactive; KCNQ1 inh: inactive; KCNQ1 pot: inactive; Kir21 inh: inactive; KCNK3 inh conf: 84.7; KCNK3 noninduced: inactive

What do the screens show for `Cc1cccc(NC(=S)N(CCN2CCOCC2)Cc2cc3cc4c(cc3[nH]c2=O)OCCO4)c1`?
hERG rescue: inactive; KCNK3 block: -11.8; KCNK9 inh: inactive; KCNQ1 inh: inactive; KCNQ1 pot: inactive; Kir21 inh: inactive; KCNK3 inh conf: 91.3; KCNK3 noninduced: inactive

Results for COc1ccc(NC(=O)c2ccc(-c3nn(C)c(=O)c4ccccc34)cc2)cc1 ?
hERG rescue: inactive; KCNK3 block: inactive; KCNK9 inh: inactive; KCNQ1 inh: inactive; KCNQ1 pot: inactive; Kir21 inh: inactive

What do the screens show for `CCOc1ccc(C(=O)C(C)OC(=O)C2CCN(c3ccc(C(F)(F)F)cn3)CC2)cc1` (stereo not given)?
hERG rescue: inactive; KCNK3 block: -9.4; KCNK9 inh: inactive; KCNQ1 inh: 8; KCNQ1 pot: inactive; Kir21 inh: inactive; KCNK3 inh conf: 83; KCNK3 noninduced: 0.16

Results for CCS(=O)(=O)N1Cc2ccccc2CC1C(=O)Nc1ccc(F)c(F)c1F (stereo not given) ?
hERG rescue: inactive; KCNK3 block: inactive; KCNK9 inh: inactive; KCNQ1 inh: inactive; KCNQ1 pot: inactive; Kir21 inh: inactive

Results for Cc1ccccc1C(=O)NC(=S)NCCc1ccccc1 ?
hERG rescue: inactive; KCNK3 block: inactive; KCNK9 inh: inactive; KCNQ1 inh: inactive; KCNQ1 pot: inactive; Kir21 inh: inactive

How did CCOC(=O)c1sc2nc(C)nc(N3CCCCC3C)c2c1C (stereo not given) do in these assays?
hERG rescue: inactive; KCNK3 block: -8.78; KCNK9 inh: inactive; KCNQ1 inh: inactive; KCNQ1 pot: inactive; Kir21 inh: inactive; KCNK3 inh conf: 90.3; KCNK3 noninduced: 0.148

Results for C/C(=N/NC(=O)C(C)n1nc(C)c([N+](=O)[O-])c1C)c1ccc(OCC(N)=O)cc1 (stereo not given) ?
hERG rescue: inactive; KCNK3 block: inactive; KCNK9 inh: inactive; KCNQ1 inh: inactive; KCNQ1 pot: inactive; Kir21 inh: inactive

Results for COc1ccc(C2CC(c3ccccc3)=NN2c2ccc(S(N)(=O)=O)cc2)cc1 (stereo not given) ?
hERG rescue: inactive; KCNK3 block: inactive; KCNK9 inh: inactive; KCNQ1 inh: inactive; KCNQ1 pot: inactive; Kir21 inh: inactive

What do the screens show for `Cc1ccccc1OCC(=O)N1CCCCCCC1`?
hERG rescue: inactive; KCNK3 block: inactive; KCNK9 inh: inactive; KCNQ1 inh: inactive; KCNQ1 pot: inactive; Kir21 inh: inactive

What do the screens show for `O=C(COC(=O)c1cc(S(=O)(=O)N2CCc3ccccc3C2)ccc1Cl)NCc1ccco1`?
hERG rescue: inactive; KCNK3 block: -9.4; KCNK9 inh: inactive; KCNQ1 inh: inactive; KCNQ1 pot: inactive; Kir21 inh: inactive; KCNK3 inh conf: 97; KCNK3 noninduced: inactive

Results for Cc1ccc2c(Cl)c(C(=O)NC3CC3)sc2c1 ?
hERG rescue: inactive; KCNK3 block: inactive; KCNK9 inh: inactive; KCNQ1 inh: inactive; KCNQ1 pot: inactive; Kir21 inh: inactive

Results for COc1cccc(NC(=S)NCCc2ccccn2)c1 ?
hERG rescue: inactive; KCNK3 block: inactive; KCNK9 inh: inactive; KCNQ1 inh: inactive; KCNQ1 pot: inactive; Kir21 inh: inactive

What do the screens show for `CCOc1ccccc1C(=O)NCC(=O)OCCOc1cccc(Cl)c1`?
hERG rescue: inactive; KCNK3 block: -10; KCNK9 inh: inactive; KCNQ1 inh: inactive; KCNQ1 pot: inactive; Kir21 inh: inactive; KCNK3 inh conf: 100; KCNK3 noninduced: inactive

How did Cc1ccc(Cl)cc1C1=CC(=O)C[C@H](c2ccc(F)cc2)C1 do in these assays?
KCNK3 block: inactive

How did CC(C)(CNC(=O)c1ccc([N+](=O)[O-])c(Cl)c1)CNC(=O)c1ccc([N+](=O)[O-])c(Cl)c1 do in these assays?
hERG rescue: inactive; KCNK3 block: -9.8; KCNK9 inh: -7.9; KCNQ1 inh: inactive; KCNQ1 pot: inactive; Kir21 inh: inactive; KCNK3 inh conf: 131; KCNK3 noninduced: 0.15

How did Cc1cccc(-n2c(SCC(=O)Nc3nnc(C)s3)nnc2-c2ccoc2C)c1 do in these assays?
hERG rescue: inactive; KCNK3 block: -14; KCNK9 inh: inactive; KCNQ1 inh: inactive; KCNQ1 pot: inactive; Kir21 inh: inactive; KCNK3 inh conf: 66; KCNK3 noninduced: 0.16

Results for CCCCN(C)Cc1cc(=O)oc2ccc3ccccc3c12 ?
hERG rescue: inactive; KCNK3 block: -9.29; KCNK9 inh: inactive; KCNQ1 inh: inactive; KCNQ1 pot: inactive; Kir21 inh: inactive; KCNK3 inh conf: 120.0; KCNK3 noninduced: 0.146

Results for CN(Cc1ccccc1)S(=O)(=O)c1ccc(Cl)c(C(=O)OCC(=O)NC2CCS(=O)(=O)C2)c1 (stereo not given) ?
KCNK3 block: inactive

What do the screens show for `CC(C)(C)C(=O)NNC(=O)c1cc(C(C)(C)C)nn1Cc1ccccc1`?
hERG rescue: inactive; KCNK3 block: inactive; KCNK9 inh: inactive; KCNQ1 inh: inactive; KCNQ1 pot: inactive; Kir21 inh: inactive

Results for COc1ccccc1C(C)Nc1nc(-c2cccnc2)nc2ccccc12 (stereo not given) ?
hERG rescue: inactive; KCNK3 block: -11; KCNK9 inh: inactive; KCNQ1 inh: inactive; KCNQ1 pot: inactive; Kir21 inh: inactive; KCNK3 inh conf: 125; KCNK3 noninduced: inactive

How did CCOC(=O)c1c(C)[nH]c(C(=O)Nc2cc(OCC)c(N3CCOCC3)cc2OCC)c1C do in these assays?
KCNK3 block: inactive
